# Columns and labels:
# [1] = tested on: U87MG human glioma xenografts; assay: Biodistribution in athymic nude mice bearing U87MG glioma xenografts; format: in vivo
# [2] = as above; format: in vivo; conditions: female, athymic nu/nu, mouse, iv, total radioactivity
# [3] = Solution stability in the kit matrix by radio-HPLC; format: physicochemical; conditions: kit matrix (TPPTS, tricine, mannitol, succinate buffer); monitored by radio-HPLC for 6 h
# U87MG glioma xenografts = assay: SPECT/CT quantification of tumor uptake, U87MG glioma model; format: in vivo, athymic nude mice; conditions: ~37 MBq i.v., SPECT/CT at 60 min p.i.
# How it was run: (§1)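 Mice bearing U87MG glioma and MDA-MB-231 breast xenografts (4 weeks post-inoculation) got ~37 MBq 99mTc radiotracer (not HPLC-purified) in 0.1 mL saline by tail vein, under ~2.0% isoflurane. Multi-pinhole SPECT (75 projections over 30 min per frame, 2 frames), then CT at 45 kV, 500 μA. Tumors delineated on CT/SPECT; activity taken from a γ-counter-calibrated source standard curve, as %ID/cm3.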
# [4] = SPECT/CT quantification of tumor uptake, MDA-MB-231 breast tumor model; format: in vivo, athymic nude mice; conditions: athymic nude, mouse, iv, 37 MBq, total radioactivity
# How it was run: as §1
# [5] = 5 min p.i., U87MG glioma-bearing athymic nude mice
SMILES,"tissue uptake at 0.5 h ([2]; lungs, 0.1 MBq) [%ID/g]","tissue uptake at 1 h ([2]; lungs, 0.1 MBq) [%ID/g]","tissue uptake at 2 h ([2]; lungs, 0.1 MBq) [%ID/g]","tissue uptake at 0.5 h ([2]; muscle, 0.1 MBq) [%ID/g]","tissue uptake at 1 h ([2]; muscle, 0.1 MBq) [%ID/g]","tissue uptake at 2 h ([2]; muscle, 0.1 MBq) [%ID/g]","tissue uptake at 0.5 h ([2]; spleen, 0.1 MBq) [%ID/g]","tissue uptake at 1 h ([2]; spleen, 0.1 MBq) [%ID/g]","tissue uptake at 2 h ([2]; spleen, 0.1 MBq) [%ID/g]","tissue to tissue ratio at 0.5 h ([2]; tumor and blood, 0.1 MBq)","tissue to tissue ratio at 1 h ([2]; tumor and blood, 0.1 MBq)","tissue to tissue ratio at 2 h ([2]; tumor and blood, 0.1 MBq)","tissue to tissue ratio at 0.5 h ([2]; tumor and liver, 0.1 MBq)","tissue to tissue ratio at 1 h ([2]; tumor and liver, 0.1 MBq)","tissue to tissue ratio at 2 h ([2]; tumor and liver, 0.1 MBq)",tissue to tissue ratio at 0.5 h ([2]; tumor and lung),tissue to tissue ratio at 1 h ([2]; tumor and lung),tissue to tissue ratio at 2 h ([2]; tumor and lung),tissue to tissue ratio at 0.5 h ([2]; tumor and muscle),tissue to tissue ratio at 1 h ([2]; tumor and muscle),also measured
"N=C(N)NCCC[C@@H]1NC(=O)[C@H](CCCCNC(=O)[C@H](CC(=O)O)NC(=O)[C@H](CC(=O)O)NC(=O)[C@H](CC(=O)O)NC(=O)CC[C@H](NC(=O)CCOCCOCCOCCOCCNC(=O)c2ccc(NN)nc2)C(=O)N[C@@H](CC(=O)O)C(=O)N[C@@H](CC(=O)O)C(=O)N[C@@H](CC(=O)O)C(=O)NCCCC[C@@H]2NC(=O)[C@@H](Cc3ccccc3)NC(=O)[C@H](CC(=O)O)NC(=O)CNC(=O)[C@H](CCCNC(=N)N)NC2=O)NC(=O)[C@@H](Cc2ccccc2)NC(=O)[C@H](CC(=O)O)NC(=O)CNC1=O [^99mTc-P6D-RGD2, [^99mTc(HYNIC-P6D-RGD2)(tricine)(TPPTS)], metal not drawn]",2.05 ± 0.28,1.85 ± 0.2,1.11 ± 0.42,1.79 ± 0.2,1.59 ± 0.25,0.79 ± 0.23,2.6 ± 0.37,2.58 ± 0.46,2.4 ± 0.37,2.5 ± 0.33,6.5 ± 0.58,6.98 ± 4.06,0.65 ± 0.15,0.87 ± 0.17,0.84 ± 0.18,1.19 ± 0.35,1.68 ± 0.1,2.41 ± 0.73,1.97 ± 0.53,2 ± 0.36,"Initial blood radioactivity level, fold higher than ^99mTc-3P-RGD2 [1, 5]: ~3 ×; Initial blood radioactivity level, fold higher than ^99mTc-P6G-RGD2 [1, 5]: ~5 ×; Integrin αvβ3 specificity of tumor uptake (blocking experiment) ([1]; 60 min p.i., with/without coinjection of excess RGD2 (350 μg/mouse or 14 mg/kg)): integrin αvβ3-specific; tissue uptake at 1 h ([2]; blood, 14 mg/kg): 0.23 ± 0.01 %ID/g; tissue uptake at 1 h ([2]; brain, 14 mg/kg): 0.02 ± 0.01 %ID/g; tissue uptake at 1 h ([2]; eyes, 14 mg/kg): 0.23 ± 0.1 %ID/g; tissue uptake at 1 h ([2]; heart, 14 mg/kg): 0.2 ± 0.07 %ID/g; tissue uptake at 1 h ([2]; intestine, 14 mg/kg): 0.22 ± 0.11 %ID/g; tissue uptake at 1 h ([2]; kidneys, 14 mg/kg): 23.9 ± 3.61 %ID/g; tissue uptake at 1 h ([2]; liver, 14 mg/kg): 0.28 ± 0.04 %ID/g; tissue to tissue ratio at 1 h ([2]; tumor and lung, 14 mg/kg): 1.1 ± 0.13; tissue to tissue ratio at 2 h ([2]; tumor and muscle): 3.3 ± 1.24; tissue uptake at 0.5 h ([2]; tumor, 0.1 MBq): 2.85 ± 0.55 %ID/g; tissue uptake at 1 h ([2]; tumor, 0.1 MBq): 3.13 ± 0.47 %ID/g; tissue uptake at 2 h ([2]; tumor, 0.1 MBq): 2.45 ± 0.9 %ID/g; Time remained stable in the kit matrix postlabeling [3]: more than 6 h"
"N=C(N)NCCC[C@@H]1NC(=O)[C@H](CCCCNC(=O)CNC(=O)CNC(=O)CNC(=O)CC[C@H](NC(=O)CCOCCOCCOCCOCCNC(=O)c2ccc(NN)nc2)C(=O)NCC(=O)NCC(=O)NCC(=O)NCCCC[C@@H]2NC(=O)[C@@H](Cc3ccccc3)NC(=O)[C@H](CC(=O)O)NC(=O)CNC(=O)[C@H](CCCNC(=N)N)NC2=O)NC(=O)[C@@H](Cc2ccccc2)NC(=O)[C@H](CC(=O)O)NC(=O)CNC1=O [^99mTc-P6G-RGD2, [^99mTc(HYNIC-P6G-RGD2)(tricine)(TPPTS)], metal not drawn]",4.38 ± 0.55,3.83 ± 0.56,2.81 ± 0.36,1.75 ± 0.24,1.68 ± 0.33,0.83 ± 0.11,3.08 ± 0.88,2.68 ± 0.57,2.31 ± 0.27,14.1 ± 1.25,15.6 ± 2.79,41.8 ± 5.13,2.95 ± 0.33,2.86 ± 0.3,3.21 ± 0.53,2.07 ± 0.15,2.35 ± 0.24,2.71 ± 0.12,5.04 ± 0.68,5.09 ± 0.51,"tissue to tissue ratio at 2 h ([2]; tumor and muscle): 9.42 ± 1.25; tissue uptake at 0.5 h ([2]; tumor, 0.1 MBq): 8.85 ± 0.67 %ID/g; tissue uptake at 1 h ([2]; tumor, 0.1 MBq): 8.17 ± 1.1 %ID/g; tissue uptake at 2 h ([2]; tumor, 0.1 MBq): 7.82 ± 0.76 %ID/g; Tumor uptake on the basis of SPECT quantification (U87MG glioma xenografts): ~8.2 %ID/cm^3; Time remained stable in the kit matrix postlabeling [3]: more than 6 h; tissue uptake per volume at 1 h [4]: 3.5 %ID/mL"

# — PMC4166031 (Bioconjugate Chemistry, 2014)
